For the data set, the system named is MS2 coat protein. Description: apparent Kd, MS2 coat protein; higher = weaker binding; RNA-MaP array; FMN 200 µM where present. The method in brief: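 Designs were transcribed by stalled E. coli RNA polymerase on Illumina sequencing-chip clusters. They were titrated with SNAP-549-labelled MS2 coat protein from 0.7 or 1.5 nM, doubling to 3 µM, in 100 mM Tris-HCl pH 7.5, 80 mM KCl, 4 mM MgCl2, BSA, DTT, yeast tRNA and Tween-20, without and then with constant ligand. The apparent Kd is the median of filtered per-cluster fits after normalisation of green signal to red-channel RNA signal and control-cluster median Fmax.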

[1] abbreviates: designed as: ON switch for flavin mononucleotide, no ligand.
The mark [2] stands for this setting: ligand present: flavin mononucleotide, designed as: ON switch for flavin mononucleotide.
Setting [3] is: designed as: OFF switch for flavin mononucleotide, no ligand.
Where [4] appears, read: ligand present: flavin mononucleotide, designed as: OFF switch for flavin mononucleotide.

Experimental findings from the EternaBench riboswitch data are described below.

Broadly, the apparent Kd is a dissociation constant that holds for the conditions of the assay. For the sequence “UGGUAAUAGGGAGGAUAUGGGAAGAUACAUGAGGAUCACCCAUGUUUAAGAAUGCCGAGAGGCAACUAGAAGGCCCUAGUACCU”, the “apparent Kd” value under setting [1] stood at 468 nM and the “apparent Kd” value under setting [2] was 19.6 nM.
Consider “ACAUGCGGAUGAGGAUAUUCAUUCAUGAGGAUAGAAGAAGGCAUACAUGAGGAUCACCCAUGUAUACGCAUGAGGAUCCCUUAU”, for which the “apparent Kd” value reads like this: under setting [3], 24.8 nM; under setting [4], 32.7 nM.
Consider “CAGCUGAAUGUGAGGAUAUCUAGAGCUUCGGCUCUAGAGAAGGCACAUGAGGAUCACCCAUGUCUCAACAGCUG”, for which the “apparent Kd” value by setting is: under setting [3], 39.2 nM; under setting [4], 296 nM.
As for “AGACGGAGCAGAGGAUAUACAUGAGGAUCACCCAUGUAAGAUCUCCAGGAAACUGGAGAUCAAAUGUAGAAGGCUGCUCCGUCA”, the “apparent Kd” value reads like this: under setting [3], 17.8 nM; under setting [4], 55.8 nM.
The matching figures for “GGUUGGCGAGGAUAUACAUGAGGAUCACCCAUGUGGUCCUAAAAAAAAAUAAACCUUUGUAGAAGGCGCGGGUC”: 258 nM and 290 nM.
As for “UUACGUCCCGUUUACAUGAGGAUCACCCAUGUCGAAAGAGCGGAGGAUAUGCUACCUAGUUGGUAGCAGAAGGCUGCAACGUCG”, the “apparent Kd” value is 35.2 nM under setting [1] and 46.5 nM under setting [2].
The matching figures for “UGGUACUAGGGAGGAUAUGGGAAGAUACAUGAGGAUCACCCAUGUUUAAGUAUGCCGAGAGGCAACUAGAAGGCCCUAGUACCU”: 1440 nM and 116 nM.
As for “AGCCUACAUGAGGAUCACCCAUGUCAGGAUAUCUCGCGGCGUGUCAAGUUCACACUGCAGAGAAGGGACUCGGG”, the “apparent Kd” value runs as follows: under setting [3], 58.1 nM; under setting [4], 66.9 nM.
The matching figures for “UUAACAUGCUUAGGAUAUCGGAUUUUUUUUUUUCGAGAAGGAAGAUUCUUUUUUUUUUACAUGAGGAUCACCCAUGUUUAUUUU”: 10.2 nM and 5.78 nM.
Regarding “GCGUAACAUGAGGAUCACCCAUGUGCCCGAGAAUUCGGGCCGAGAAGGGUGACCGGACGUAUGGCACAGGAUAUCGACGUUUUG”, the “apparent Kd” value stood at 33.6 nM under setting [1] and 48.4 nM under setting [2].
“AAACAGCUAGGAUAUACCCUCCGUGAGACUCCCAAAUCGAAACAUGAGGAUCACCCAUGUAGAAGGAGCUGACG”: the “apparent Kd” value worked out at 13.4 nM under setting [3] and 12.2 nM under setting [4].
Turning to “GGUAGAGAGCAGGAUAUCUUGGGUAAGUAUCGUAGAGAAGGGCUCACAUGAGGAUCACCCAUGUGGUCCAAGAU”, the “apparent Kd” value came out at 15.5 nM under setting [3] and 34.2 nM under setting [4].
The matching figures for “UGUCCAUAGCAGAAGGACAUGUAUAAUCAUGAAAACAUGAGGAUCACCCAUGUAGGAUAUGCUAUGGACUAAGAGCGAAAGCUC”: 19.9 nM and 297 nM.
The matching figures for “UGUUGAUAGCAGAAGGACAUGAGGAUCACCCAUGUAUGGAUACAAAUUUAUGUAGGAUAUGCUAUUAACUAAGAGUGAGCGUUC”: 9.46 nM and 42.5 nM.
For the sequence “GUUAUAGGAGGAUAUACAUGAGGAUCACCCAUGUCUCAUCCAUGGCAACGAACCUAUUGUAGAAGGCUUGAAGA”, the “apparent Kd” value under setting [3] was determined as 28.9 nM and the “apparent Kd” value under setting [4] turned out to be 113 nM.
The matching figures for “ACAUGGUAGUAGAAGGGUAUUACUUUAGAUACAACCAUUUGUAUUGUUUAUACAGGAUAUGCUUACAUGAGGAUCACCCAUGUU”: 11.3 nM and 11.1 nM.
The matching figures for “GGAUCGAGUGUGAGGAUAUACCACUGGAUACAGUGGUAGAAGGCACAUGAGGAUCACCCAUGUCCUUACGAUCC”: 81.4 nM and 436 nM.
The matching figures for “AAGCAAGCAGGGAUGCUUCGUAGGGAGGAUAUCUGACUGGGCGGACAUGAGGAUCACCCAUGUACAGAGAAGGCCCAAAACAAC”: 376 nM and 61.6 nM.
As for “CAUGUCCUCACAGGAUAUGCAAUGUAUUUCAUUGCAGAAGGGUGAAUACAUGAGGAUCACCCAUGUGGACAUGAUAUAUUUAAU”, the “apparent Kd” value runs as follows: under setting [1], 725 nM; under setting [2], 77.8 nM.
As for “UAGAAGUCAGGAUAUGCUGCUCGUCACUUGCGUGAUGAGUAGCAGAAGGGACAUGAGGAUCACCCAUGUAAAGA”, the “apparent Kd” value came out at 57.4 nM under setting [3] and 79.9 nM under setting [4].
